This is an account of results in ChEMBL document CHEMBL1121513, “Separation of potent central and renal dopamine agonist activity in substituted 6-chloro-2,3,4,5-tetrahydro-7,8-dihydroxy-1-phenyl-1H-3-benzazepines” (J Med Chem, 1980).

The subject of test [1] is Canis familiaris. The test can be described thus: Effective Dose (ED15) required to decrease renal vascular resistance by 15% in anesthetized dogs administered intravenously; d = increase in renal resistance were seen. The following applies: Canis lupus familiaris. It is filed as functional, organism-based. In short, it runs like this: (§1)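 Anesthetized dogs were surgically prepared for electromagnetic measurement of renal and iliac artery blood flow, carotid blood pressure, and ECG-triggered cardiometer heart rate. Drug was infused into an antecubital vein at cumulative, usually threefold increasing doses, 5 min per level. Renal vascular resistance was calculated as mean arterial pressure divided by mean blood flow, with a […] change needed for significance.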

For test [2], the species on record is Rattus norvegicus. Nature of the test: Central dopaminergic activity was determined by testing compound for dopamine agonist activity mediated by adenylase cyclase in rat. It counts as functional, organism-based.
In test [3] the test system is Canis familiaris. Nature of the test: Effective Dose (ED15) required to decrease renal vascular resistance by 15% in anesthetized dogs administered intravenously. It counts as functional. The conditions noted are these: Canis lupus familiaris, iv. In short, it runs like this:
as §1

The species named for test [4] is Canis familiaris. Nature of the test: Potency was expressed as the average maximum cumulative dose required to decrease renal vascular resistance by 15%. It is filed as functional, Canis lupus familiaris. Put shortly:
as §1

Test [5] has as its system Rattus norvegicus. Nature of the test: Central dopaminergic activity was determined by testing compound for its ability to produce contralateral rotation in lesioned rat after intracerebrally administration. It counts as functional.
In test [6] the test system is Rattus norvegicus. The test can be described thus: Central dopaminergic activity was determined by testing compound for its ability to produce contralateral rotation in lesioned rat after ip administration. It is filed as functional.
Test [7] can be described thus: Renal vasodilator activity was measured between ED20, heart rate (HR) test, and ED15 RVR. It counts as functional. In short, it runs like this:
(§2)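 In anesthetized dogs with electromagnetic renal and iliac blood-flow probes, carotid pressure and ECG-triggered heart rate, drug was given as cumulative iv infusions rising about threefold every 5 min. Resistance was pressure divided by flow. Each ratio divides the dose giving a 30% IVR change, a 20% MABP rise or a 20% HR change by the RVR ED15.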

Test [8] can be described thus: Renal vasodilator activity was measured between ED20, measure of mean arterial blood pressure (MABP) test, and ED15 RVR. It counts as functional. Put shortly:
as §2

The nature of test [9]: Renal vasodilator activity was measured between ED30, measure in iliac vascular resistance (IVR) test, and ED15 RVR. It counts as functional. Put shortly: as §2

Each structure is given as a SMILES string. Where only a bound is given, the exact number is not on record here.

As for `Oc1ccc(C2CNCCc3cc(O)c(O)cc32)cc1` (configuration not stated), the ED15 entry in test [1] is “Significant increases”. In test [2], this compound had an EC50 of 500 nM.

`Oc1cc2c(c(Cl)c1O)CCNCC2c1ccccc1` (configuration not stated) had an ED15 in test [3] of 3.5 µg/kg. In test [4], this compound returned an Average max of 39%. In addition, the RD500 in test [5] worked out at 0.22 µg/rat; in test [6] it was 300 µg/kg.

On to `NCCc1ccc(O)c(O)c1` [DOPAMINE], for which the ED15 in [3] came to 2.7 µg/kg. Also, the Average max in [4] was determined as 36%. In test [2], this compound returned an EC50 of 3500 nM. Further, the Selectivity ratio is 141 in test [7], 113 in test [8] and 56 in test [9].

As for `Oc1ccc(C2CNCCc3c2cc(O)c(O)c3Cl)cc1` (configuration not stated) [FENOLDOPAM], in test [3], the ED15 was 0.3 µg/kg. This compound displayed an Average max in test [4] of 59%. Besides, in [2], the EC50 was found to be 18 nM. Also, the values for the RD500 in test [5] and in test [6] were 0.5 µg/rat and 10000 µg/kg, respectively. Besides, the Selectivity ratio was above 6072 in test [7], above 6072 in [8] and above 6070 in [9].

For `Oc1cc2c(cc1O)C(c1ccccc1)CNCC2` (configuration not stated) [SKF-38393], the ED15 in test [3] is 31 µg/kg. The compound further registered an Average max in [4] of 19%. In [2], this compound returned an EC50 of 80 nM. Besides, the RD500 in [5] was 0.18 µg/rat; in test [6] it was 700 µg/kg. Also, the values for the Selectivity ratio in test [8] and in test [9] were 10 and 15, respectively.

As usually defined, the EC50 is the concentration that produces a half-maximal response. Higher therefore signals a less potent agent.
